Measurements: ChEMBL document CHEMBL1268916, “Second generation 2-pyridyl biphenyl amide inhibitors of the hedgehog pathway” (Bioorg Med Chem Lett, 2010)
Values after ≈ are worked out from the molar mass of the structure shown. Active and inactive are the calls of the source. The rule behind the calls is not given here.

Key:
[1] = Inhibition of Hedgehog signaling in human HEPM cells assessed as reduction in receptor-mediated Gli1 mRNA expression by reporter gene assay; assay type: cell-based
[2] = biological target: Cytochrome P450 3A4 (Homo sapiens, UniProt P08684); assay: Inhibition of CYP3A4; assay type: ADME
[3] = Inhibition of Hedgehog signaling in mouse S12 cells assessed as reduction in receptor-mediated Gli1 mRNA expression by reporter gene assay; assay type: cell-based
[4] = biological target: Cytochrome P450 2C9 (Homo sapiens, UniProt P11712); assay: Inhibition of CYP2C9; assay type: ADME
[5] = Plasma concentration in Calu-6 cells xenografted nude mouse PK/PD model at 75 mg/kg, po bid for 5 days measured 4 hrs post last dose relative to untreated control; assay type: ADME, organism-based; set-up: dose 75 mg/kg, route oral
In short: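 Calu-6 tumor-bearing mice were dosed orally 75 mg/kg BID for five doses. Plasma was sampled 4 h after the last dose, at the same time as tumor harvest. Compound was given as free base or HCl salt, suspended in a methylcellulose/Tween or Labrafil-based vehicle.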

[6] = Volume of distribution at steady state in rat at 5 mg/kg, po or 1 mg/kg, iv; assay type: ADME, organism-based; conditions: in vivo, read-out: Vdss
In short: (§1)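 Male rats received the TFA salt as a solution. The IV dose was 1 mg/kg in 80% PEG or in 5% DMSO/5% cremophor. The oral dose was 5 mg/kg in 60–80% PEG.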

[7] = Thermodynamic solubility at pH 6.5; assay type: physicochemical; conditions: buffer
[8] = test system: Mus musculus; assay: Inhibition of Hedgehog signaling in Calu-6 cells xenografted nude mouse PK/PD model assessed as reduction in Gli1 mRNA expression at 75 mg/kg, po bid for 5 days measured 4 hrs post last dose relative to untreated control; assay type: functional; conditions: Calu-6, po, in the assay text read “for 5 doses” for “for 5 days”
In short: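 Nude mice bearing established Calu-6 tumors got 75 mg/kg by oral gavage BID for five doses. Tumors were harvested 4 h after the last dose. Stromal (murine) Gli1 mRNA was measured and expressed relative to vehicle-treated tumors. Compound was given as free base or HCl salt, suspended in a methylcellulose/Tween or Labrafil-based formulation.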

[9] = Thermodynamic solubility at pH 1.0; assay type: physicochemical; conditions: buffer
[10] = Clearance in rat at 5 mg/kg, po or 1 mg/kg, iv; assay type: ADME, organism-based; conditions: in vivo; in short: as §1
[11] = test system: Mus musculus; assay: Inhibition of Hedgehog signaling in Calu-6 cells xenografted nude mouse PK/PD model assessed as reduction in Gli1 mRNA expression at 75 mg/kg, po bid for 5 doses measured 4 hrs post last dose relative to untreated control; conditions: Calu-6, po
[12] = test system: Mus musculus; assay: Inhibition of Hedgehog signaling in Calu-6 cells xenografted nude mouse PK/PD model assessed as reduction in Gli1 mRNA expression at 25 mg/kg, po bid for 5 days measured 4 hrs post last dose relative to untreated control; assay type: functional
[13] = test system: Mus musculus; assay: Antitumor activity in mouse medulloblastoma allograft model harboring tumors with activating mutations in Hh pathway (Ptch+/-) assessed as complete regression of tumor volume at 5 mg/kg, po bid; assay type: functional, organism-based; set-up: dose 5 mg/kg
In short: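 Spontaneous medulloblastomas from Ptch+/- mice passaged subcutaneously in nude mice. Once tumors were established, mice were dosed twice daily for 20 days at 5 mg/kg BID. Tumor volume was followed over time.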

[14] = Plasma concentration in Calu-6 cells xenografted nude mouse PK/PD model at 25 mg/kg, po bid for 5 days measured 6 hrs post last dose relative to untreated control; assay type: ADME, organism-based; set-up: dose 25 mg/kg, route oral
[15] = test system: Mus musculus; assay: Volume of distribution in Calu-6 cells xenografted nude mouse PK/PD model at 75 mg/kg, po bid for 5 days measured 4 hrs post last dose relative to untreated control; assay type: ADME, organism-based; set-up: dose 75 mg/kg, route oral; conditions: in vivo

Chain of Cytochrome P450 2C9 (P11712 whole entry): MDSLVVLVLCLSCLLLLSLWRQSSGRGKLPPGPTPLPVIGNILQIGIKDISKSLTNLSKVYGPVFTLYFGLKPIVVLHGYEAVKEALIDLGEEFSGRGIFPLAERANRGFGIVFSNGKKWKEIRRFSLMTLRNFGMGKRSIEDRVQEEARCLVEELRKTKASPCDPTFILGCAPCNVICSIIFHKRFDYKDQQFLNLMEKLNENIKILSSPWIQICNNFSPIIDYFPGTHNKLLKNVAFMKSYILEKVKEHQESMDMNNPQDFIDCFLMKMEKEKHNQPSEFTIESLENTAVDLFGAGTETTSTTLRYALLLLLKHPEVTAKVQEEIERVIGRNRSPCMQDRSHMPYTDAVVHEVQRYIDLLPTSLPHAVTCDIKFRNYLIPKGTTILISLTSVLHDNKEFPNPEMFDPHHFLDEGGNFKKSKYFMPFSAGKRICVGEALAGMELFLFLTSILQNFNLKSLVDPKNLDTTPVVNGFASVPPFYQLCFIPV
Chain of Cytochrome P450 3A4 (P08684 whole entry): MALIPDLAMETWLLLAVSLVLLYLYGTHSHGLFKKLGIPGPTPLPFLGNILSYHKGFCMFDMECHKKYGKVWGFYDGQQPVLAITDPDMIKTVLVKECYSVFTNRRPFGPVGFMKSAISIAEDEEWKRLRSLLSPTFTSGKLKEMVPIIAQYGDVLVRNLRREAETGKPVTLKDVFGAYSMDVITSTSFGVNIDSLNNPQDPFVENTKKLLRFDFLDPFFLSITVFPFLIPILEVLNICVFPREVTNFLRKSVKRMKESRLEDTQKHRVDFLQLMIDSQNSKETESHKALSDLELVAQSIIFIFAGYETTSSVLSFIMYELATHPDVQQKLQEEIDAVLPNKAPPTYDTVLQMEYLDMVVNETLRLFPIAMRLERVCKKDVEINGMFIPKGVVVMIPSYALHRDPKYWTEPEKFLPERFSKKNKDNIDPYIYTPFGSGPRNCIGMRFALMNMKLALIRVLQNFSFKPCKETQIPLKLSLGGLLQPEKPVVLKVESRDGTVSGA

Row | IC50 [1] [nM] | IC50 [2] [µM] | IC50 [3] [nM] | IC50 [4] [µM] | concentration at 4 h [5] [µM] | Vd [6] [L/kg] | solubility thermodynamic [7] [µg/mL] | solubility thermodynamic [9] [µg/mL] | clearance [10] [mL/min/kg] | concentration at 6 h [14] [nM] | Vd [15] [L/kg] | Structure (SMILES) | inhibition in vivo at 75 mg/kg [8] [%] | inhibition in vivo at 75 mg/kg [11] [%] | inhibition in vivo at 25 mg/kg [12] [%] | inhibition [13]
1 | 5 | > 20 | 35 | > 20 | – | – | – | – | – | – | – | NS(=O)(=O)c1ccc(C(=O)Nc2ccc(Cl)c(-c3ccccn3)c2)c(Cl)c1 | – | – | – | –
2 | 5 | > 20 | 22 | 16 | 22 | 0.38 | 6 (≈ 13.3 µM) | 3200 (≈ 7110 µM) | 2 | – | – | CC(=O)N1CCN(c2ccc(C(=O)Nc3ccc(Cl)c(-c4ccccn4)c3)c(C)n2)CC1 | 80 | – | – | –
3 | 1 | > 20 | 3 | 16 | 0.3 | – | 3 (≈ 6.89 µM) | 110 (≈ 253 µM) | 5.5 | – | – | CS(=O)(=O)Cc1ccc(C(=O)Nc2ccc(Cl)c(-c3ccccn3)c2)c(Cl)c1 | 0 | – | – | –
4 | 5 | > 20 | 160 | > 20 | – | – | – | – | – | – | – | CCN1CCN(c2ccc(C(=O)Nc3ccc(Cl)c(-c4ccccn4)c3)c(C)n2)CC1 | – | – | – | –
5 | 3 | > 20 | 13 | > 20 | – | – | 10 (≈ 23.7 µM) | 3500 (≈ 8310 µM) | 3.7 | – | – | CS(=O)(=O)c1ccc(C(=O)Nc2ccc(Cl)c(-c3ccccn3)c2)c(Cl)c1 [VISMODEGIB] | 90 | – | – | –
6 | 15 | > 20 | 42 | > 20 | 15 | 0.95 | 2 (≈ 5.1 µM) | 1000 (≈ 2550 µM) | 4.5 | – | – | Cc1nc(C(F)(F)F)ccc1C(=O)Nc1ccc(Cl)c(-c2ccccn2)c1 | 40 | – | – | –
7 | 2 | > 20 | 17 | 8 | 2.2 | – | 1 (≈ 2.29 µM) | 910 (≈ 2090 µM) | 2.4 | – | – | CS(=O)(=O)Nc1ccc(C(=O)Nc2ccc(Cl)c(-c3ccccn3)c2)c(Cl)c1 | – | 25 | – | –
8 | 5 | > 20 | 33 | 9 | – | – | 60 (≈ 119 µM) | 4300 (≈ 8530 µM) | 35 | – | – | O=C(Nc1ccc(Cl)c(-c2ccccn2)c1)c1ccc(C(=O)N2CCS(=O)(=O)CC2)cc1Cl | – | – | – | –
9 | 0.4 | > 20 | 4 | 4.5 | – | – | 3 (≈ 6.28 µM) | 4300 (≈ 9010 µM) | 6.7 | 1700 | – | O=C(NCc1ccccn1)c1ccc(C(=O)Nc2ccc(Cl)c(-c3ccccn3)c2)c(Cl)c1 | – | – | 90 | Active
10 | 8 | > 20 | 67 | > 20 | 150 | 0.24 | 6 (≈ 14.8 µM) | 900 (≈ 2220 µM) | 0.7 | – | 0.15 | Cc1ncn(-c2ccc(C(=O)Nc3ccc(Cl)c(-c4ccccn4)c3)c(C)n2)n1 | – | 50 | – | –
11 | 1 | > 20 | 7 | 1.2 | – | – | – | – | – | – | – | O=C(NCc1ccccc1)c1ccc(C(=O)Nc2ccc(Cl)c(-c3ccccn3)c2)c(Cl)c1 | – | – | – | –
12 | 23 | > 20 | 62 | > 20 | – | – | – | – | – | – | – | Cc1nc(NCCO)ccc1C(=O)Nc1ccc(Cl)c(-c2ccccn2)c1 | – | – | – | –
13 | 8 | 0.2 | 47 | 0.2 | – | 1.4 | 8 (≈ 21.2 µM) | 4000 (≈ 10600 µM) | 4 | – | – | O=C(Nc1ccc(Cl)c(-c2ccccn2)c1)c1ccc(-n2cncn2)nc1 | – | – | – | –
14 | 14 | 19 | 53 | 0.5 | – | – | – | – | – | – | – | Cc1nc(NCC(C)C)ccc1C(=O)Nc1ccc(Cl)c(-c2ccccn2)c1 | – | – | – | –
